In the library only some 4.2% were active in any assay of this set; here they are far more common.
AI-2 QS mod: modulators of Vibrio harveyi AI-2 quorum sensing system. activity change, % at 7.5 µM. 300,000 tested, 0.4% active. Vibrio harveyi JMH597 AI-2 luminescence/OD600 ratio, 9 h; hits give low values; strain lacks LuxN and CqsS sensors; 0 = neutral-control median; in the data active means activity change below about -75%, passing the limit was not always enough;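 further: luminescence divided by OD600 gain over 9 h not by final OD600 alone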
hERG protect: shields human hERG channel from block by proarrhythmic agents | activation (rescue from dofetilide block), less the hit threshold, % at 10 µM | CHO-hERG, FluxOR thallium flux, dofetilide IC70 present | 310,000 tested, 0.51% active | Q12809;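 active means activation above the mean of controls blocked by dofetilide plus 5 SD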;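 further: thallium influx through hERG after potassium depolarization seen as dye fluorescence rise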
KCC2 mod: modulators of human KCC2 chloride dependent transport | B-score of Tl+ flux slope (higher = more flux/activation; lower = inhibition) at 10 µM | 190,000 tested, 2.2% active | KCC2 cells, thallium flux FluoZin-2 fluorescence;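 active means thallium flux slope and its plate-corrected score both differing from the plate sample mean at a set confidence after two filtering rounds, in either direction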;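 further: slope of fluorescence scaled to starting intensity during 10 to 20 s after thallium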
KCNQ1 inh: inhibitors of human KCNQ1 potassium channel; B-score at 10 µM; AID 2642; 310,000 tested, 1.3% active; CHO-K1 KCNQ1, FluxOR thallium flux fluorescence; hits give high values;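 active means compounds whose thallium flux B-score, printed positive for inhibition, exceeds three library SD while starting fluorescence stays within three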;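 further: channel opened by potassium depolarization with thallium stimulus after 20 min compound exposure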
KCNQ1 act: potentiates or activates the human KCNQ1 potassium channel | CHO-K1 KCNQ1, thallium flux FluxOR fluorescence; hits give high values | B-score at 10 µM | 310,000 tested, 0.35% active | AID 2648;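 active means fluorescence ratio B-score, a plate-corrected score, at least three library SD, with initial intensity B-score within 5 SD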
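Test system: CHO-K1 cells stably expressing KCNQ1 / Medium: assay buffer / Also added: depolarizing K+/Tl+ stimulus, K2SO4 and Tl2SO4 each 12.5 mM in 5x stock / Incubation: 90 min dye loading and 20 min compound exposure, both at room temperature / Signal: thallium influx via FluxOR fluorescence, kinetic imaging / Evaluation: B score of baseline-normalized fluorescence ratio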
Mot1-301 SUMO: inhibitors of SUMOylation pathway: yeast Mot1-301 growth rescue; S. cerevisiae Mot1-301 growth rescue, ATP luminescence, 38.5C; percent above DMSO median, 100 means doubled; 320,000 tested, 1% active; AID 2716; growth rescue, % at 18.8 µM;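 active means every valid replicate shows activation above 250% relative to neutral control wells; inactive means the rest, any valid replicate at or below 250%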;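 further: OY570 slx delta 5 strain wells were the positive control but not used for scaling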
KCNQ1 block val: reconfirmed blocker of the human KCNQ1 potassium channel | shares compounds with KCNQ1 inh | KCNQ1 cell line, FluxOR thallium flux fluorescence | inhibition, % at 10 µM | 1,600 tested, 93% active | AID 588353;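 active means primary screen active, with duplicate mean exceeding buffer control mean plus 3 SD of buffer wells, cut at about 28% in these data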;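 further: 0% = buffer control ratio and 100% = XE991 inhibitor control ratio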
CHO KCNQ1 ctr: KCNQ1 inhibitor counter-screen hit in parental CHO cells; 1,600 tested, 21% active; parental CHO-K1, FluxOR thallium flux fluorescence ratio; hits give low values; zero means no signal rise above baseline; shares compounds with KCNQ1 inh; fluorescence ratio (Tl flux) at 10 µM; AID 588366;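 active means mean of duplicate thallium-flux fluorescence ratios in parental host cells more than 5 SD below the buffer control mean, cut at about 0.38 in these data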;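 further: ratio is peak minus minimum fluorescence divided by baseline fluorescence; actives read low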
KCNQ1 ephys val: confirmation of human KCNQ1 potassium channel inhibitors by electrophysiology | shares compounds with KCNQ1 inh | calls only at 10 µM | 490 tested, 20% active | KCNQ1-CHO cells, automated patch clamp current;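 active means KCNQ1 current drop exceeding 3 SD of negative control wells, seen in both duplicate runs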;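 further: steady state current during a 2 s step from -80 to +40 mV; negative values mean current inhibition and positive values mean potentiation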
KCNQ2 inh: KCNQ1 inhibitor that also blocks rat KCNQ2 channel. KCNQ2 cells, FluxOR thallium flux fluorescence. inhibition, % at 10 µM. shares compounds with KCNQ1 inh. 1,600 tested, 71% active;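 active means mean percent inhibition of the KCNQ2 thallium signal more than 5 SD above the buffer-only control wells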;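 further: KCNQ2 expressed in CHO cells; 0% = buffer control wells and 100% = XE-991 inhibitor control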
Target sequence (O88943 whole entry, looked up): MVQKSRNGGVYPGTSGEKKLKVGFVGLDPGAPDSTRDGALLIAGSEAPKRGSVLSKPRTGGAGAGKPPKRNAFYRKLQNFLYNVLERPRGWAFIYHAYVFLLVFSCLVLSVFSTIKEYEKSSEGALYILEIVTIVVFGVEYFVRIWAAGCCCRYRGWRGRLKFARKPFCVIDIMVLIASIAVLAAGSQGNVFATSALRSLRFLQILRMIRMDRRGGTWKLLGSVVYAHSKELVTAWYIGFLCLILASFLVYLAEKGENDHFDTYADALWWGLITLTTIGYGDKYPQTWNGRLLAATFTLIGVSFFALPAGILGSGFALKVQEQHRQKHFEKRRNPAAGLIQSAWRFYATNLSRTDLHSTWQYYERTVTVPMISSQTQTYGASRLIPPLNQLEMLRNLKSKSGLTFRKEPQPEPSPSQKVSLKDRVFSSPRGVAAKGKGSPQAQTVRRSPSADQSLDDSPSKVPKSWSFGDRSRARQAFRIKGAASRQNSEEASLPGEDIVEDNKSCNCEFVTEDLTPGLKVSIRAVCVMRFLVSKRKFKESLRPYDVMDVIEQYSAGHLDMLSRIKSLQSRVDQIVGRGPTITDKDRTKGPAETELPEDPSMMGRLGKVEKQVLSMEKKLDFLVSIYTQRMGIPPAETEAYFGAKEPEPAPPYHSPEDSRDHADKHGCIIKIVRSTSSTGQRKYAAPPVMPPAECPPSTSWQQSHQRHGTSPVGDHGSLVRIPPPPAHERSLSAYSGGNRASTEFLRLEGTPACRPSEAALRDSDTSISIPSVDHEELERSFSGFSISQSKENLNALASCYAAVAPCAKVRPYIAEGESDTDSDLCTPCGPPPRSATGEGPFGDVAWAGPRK
KCNQ1-KCNE1 inh: selectivity of KCNQ1 inhibitors: inhibition of human KCNQ1/KCNE1 channel | shares compounds with KCNQ1 inh | KCNQ1/KCNE1 cells, FluxOR thallium flux fluorescence | inhibition, % at 10 µM | 1,600 tested, 77% active | AID 652147;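 active means mean percent inhibition of duplicate wells above the buffer-only control mean plus 3 SD of those controls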;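 further: 0% = buffer only wells and 100% = XE-991 inhibitor control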
Starred values were filed as active, the others as inactive; i = inactive; . = no result shown; + = active, no number.

SMILES	AI-2 QS mod	hERG protect	KCC2 mod	KCNQ1 inh	KCNQ1 act	Mot1-301 SUMO	KCNQ1 block val	CHO KCNQ1 ctr	KCNQ2 inh	KCNQ1-KCNE1 inh	others
Cc1cc(C)cc(NC(=S)NCCSc2ccc(Cl)cc2)c1	-2	-12	-0.77	10*	i	-7	110*	0.43	108%*	112%*	KCNQ1 ephys val=i
CCOC(=O)c1c(NC(=O)Cn2nnc3ccccc32)sc2c1CCC(C)C2 (stereo not given)	18	-5	.	i	i	-1	.	.	.	.
C=C(C)C1Cc2c(C)nn(-c3cc(C)c4ccccc4n3)c2C1 (stereo not given)	.	.	-0.079	.	.	.	.	.	.	.
Cc1cc(NC(=O)CS(=O)(=O)c2ccc(Cl)cc2)no1	4	-8	.	i	i	0	.	.	.	.
O=S(=O)(c1ccccc1)N(Cc1nc(-c2ccccc2)no1)C1CCCCC1	2	-6	.	9*	i	142	92*	0.39	100%*	138%*
CS(=O)(=O)c1ncc(Cl)c(C(=O)Nc2ccc(N3CCOCC3)cc2)n1	-7	-27	-2.4	7*	i	-3	73*	0.41	92%*	108%*
Cc1cccc(-c2noc(CN(C)S(=O)(=O)c3cc(Cl)ccc3Cl)n2)c1	14	-7	.	8*	i	0	+	0.35*	i	i
COc1cc(OC)cc(C(=O)NCC(=O)Nc2ccc(OC)c(Cl)c2)c1	1	-3	.	i	i	-6	.	.	.	.
Cc1ccc(OCC(O)Cn2c(=N)n(Cc3ccccc3)c3ccccc32)cc1 (stereo not given)	24	-28	.	8*	i	4	78*	0.41	93%*	36%*
O=C(Cn1cc([N+](=O)[O-])nc1[N+](=O)[O-])N1CCN(c2ccccc2)CC1	6	-6	-0.041	i	i	-9	.	.	.	.
COc1ccc(OC)c(NS(=O)(=O)c2cc3c4c(c2)CCN4C(=O)CC3)c1	28	-4	.	i	i	.	.	.	.	.
COCCN(Cc1cc2cc(C)c(C)cc2nc1Cl)C(=O)Nc1ccccc1	4	3	-0.11	i	i	-24	.	.	.	.
COc1ccc(Nc2nc(N3CCCCC3)nc3ccccc23)c(OC)c1	31	-17	-1.5	12*	i	-22	98*	0.43	90%*	94%*	KCNQ1 ephys val=i
COC(=O)c1cc(NC(=O)Nc2cccc(Cl)c2)ccc1Cl	-3	-12	.	6*	i	47	62*	0.52	i	i
Cc1cccc(Cn2nc(C(C)(C)C)cc2C(=O)Nc2ccc(F)cc2)c1	9	-18	-0.21	12*	i	-2	175*	0.22*	144%*	+
CCOC(=O)/C(C#N)=C/c1c(N2CCN(c3ccc(OC)cc3)CC2)nc2c(C)cccn2c1=O	6	-8	.	i	i	7	.	.	.	.
O=C(Nc1cccc(F)c1)c1ccc(-c2ccccc2Cl)o1	-45	-15	-1.6	8*	i	-6	161*	0.31*	119%*	+
CCCSc1nsc(NC(=O)Nc2ccc(F)cc2F)n1	-41	-4	.	11*	i	-23	58*	0.54	i	i
O=C(OCc1ccccn1)c1ccc(COc2ccc3ccccc3c2)o1	11	-31	-0.89	8*	i	-7	148*	0.35*	121%*	+
CC(C)N1C(=O)CSC1c1ccc(Br)cc1 (stereo not given)	17	-9	-0.3	i	i	-8	.	.	.	.
COc1ccc(-c2nc(NC(=O)c3[nH]c(C)c(C(C)=O)c3C)sc2C)cc1	16	-22	-0.025	14*	i	0	97*	0.28*	110%*	180%*
CCOC(=O)c1c(NC(=O)c2ccc(N3C(=O)[C@@H]4[C@H](C3=O)[C@H]3C=C[C@@H]4C3)cc2)sc2c1CCCC2	11	-8	-0.18	i	i	-17	.	.	.	.
CC1CCN(C(=O)c2cc3nc(-c4ccccc4)cc(-c4ccccc4)n3n2)CC1	24	-15	.	6*	i	-1	112*	0.44	108%*	182%*	KCNQ1 ephys val=i
CCOc1ccc(CCNC(=O)c2ccc3c(=O)[nH]c4c(C(=O)NC(C)C)sc(=S)n4c3c2)cc1	11	-27	.	15*	i	-2	156*	0.33*	97%*	+
Cc1ccc(-c2cc(-c3ccccc3)c(C#N)c(N)n2)o1	24	-11	-3.1	6*	i	70	34*	0.43	i	48%*
SMILES	AI-2 QS mod	hERG protect	KCC2 mod	KCNQ1 inh	KCNQ1 act	Mot1-301 SUMO	KCNQ1 block val	CHO KCNQ1 ctr	KCNQ2 inh	KCNQ1-KCNE1 inh	others
COc1ccc(C[C@H]2CN3C(=NC[C@@H]3Cc3ccc(O)cc3)N2CCNC(=O)c2ccc(C)c(Br)c2)cc1	38	-21	-2.4	i	i	-4	.	.	.	.
O=C(CCSc1ccccc1)N1CCN(c2ccccc2)CC1	21	-12	-1	7*	i	4	26*	0.47	i	64%*
CC(C)CC(NS(=O)(=O)OCC(Cl)(Cl)Cl)c1ccccc1 (stereo not given)	20	-19	.	12*	i	7	56*	0.44	65%*	i
Cc1nn(C)c(C)c1S(=O)(=O)N1CCCC(C(=O)NCC2COc3ccccc3O2)C1 (stereo not given)	.	.	-0.37	.	.	9	.	.	.	.
O=C(NC(=S)N1CCN(Cc2ccccc2)CC1)c1cccnc1	38	-5	-0.23	i	i	9	.	.	.	.
CN(C)CCN1C(=O)C(=O)/C(=C(/O)c2ccc(S(=O)(=O)N3CCOCC3)cc2)C1c1ccc(F)cc1 (stereo not given)	7	-9	.	i	i	-11	.	.	.	.
COc1ccc(-c2csc(NC(=O)CS(=O)(=O)c3ccccc3)n2)cc1	22	-19	.	i	i	31	.	.	.	.

Screens from PubChem.
